# Screens: PubChem BioAssay, Sanford-Burnham Center for Chemical Genomics
# Scp1 inh = Scp-1 (human) phosphatase inhibition. Recombinant Scp1, phosphopeptide, malachite green phosphate absorbance. Q9GZU7. AID 493091. inhibition, % at 20 µM. 0.88% of 340,000 active;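 active means inhibition above about 50% at 20 µM, limit read from the data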
#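 Test system: SCP-1 phosphatase catalytic domain, residues 76-261 | Compound dosing: One concentration, 20 µM, with 1.0% DMSO | Schedule: 45 min room-temperature reaction, 5 min colour, 30 min stabiliser | Detection: Absorbance at 630 nm | Read-out basis: % inhibition of SCP-1 phosphate liberation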
# CSN deneddyl inh = blocks human CSN-mediated cullin deneddylation | Purified CSN, SCF-Nedd8-OG deneddylation, fluorescence polarization | AID 651999 | inhibition, % at 12.5 µM | Q92905 | 0.38% of 360,000 active;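 active means pattern-corrected inhibition above about 35%, with an unprinted fluorescence ratio check between 0.5 and 1.5, limit read from the data, passing the limit was not always enough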
# Target sequence (Q92905 whole entry, looked up, one chain of several): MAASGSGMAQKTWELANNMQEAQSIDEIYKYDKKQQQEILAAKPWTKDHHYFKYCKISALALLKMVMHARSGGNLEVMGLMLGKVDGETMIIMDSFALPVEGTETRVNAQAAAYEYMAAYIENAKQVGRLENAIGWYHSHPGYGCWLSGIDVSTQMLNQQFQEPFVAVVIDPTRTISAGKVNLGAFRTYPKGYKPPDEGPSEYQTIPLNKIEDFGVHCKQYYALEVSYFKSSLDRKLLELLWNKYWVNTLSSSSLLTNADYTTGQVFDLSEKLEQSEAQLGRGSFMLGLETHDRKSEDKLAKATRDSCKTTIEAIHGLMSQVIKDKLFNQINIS
#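 Material: human Csn5 produced in HEK293T cells; Input: enzyme 0.24 nM; Reagent: SCFSkp2-Nedd8OG substrate at 10 nM final; Dosing: 12.5 µM compound; Incubation: 90 min reaction at room temperature; Detection: fluorescence polarization of the substrate; Evaluation: % inhibition of substrate cleavage by Csn5; Control set: substrate-only high control, full reaction low control.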
# STEP block = blocks human striatal-enriched tyrosine phosphatase; P54829; recombinant STEP, OMFP fluorogenic substrate, fluorescence; inhibition, % at 20 µM; 0.25% of 360,000 active; AID 588621;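 active means inhibition at 20 µM, scaled per plate between control wells, above about 37%, limit read from the data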
#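 Test system: STEP tyrosine phosphatase / Reagent: OMFP at 25 µM / Doses: 20 µM, 1% DMSO / Read-out: percent inhibition scaled to no-enzyme and uninhibited-enzyme controls, plate-pattern corrected / Detection: FITC-channel fluorescence of OMFP product / Medium: Bis-Tris buffer pH 6.0, 2.5 mM DTT, 0.005% Tween 20 / Schedule: 20 min at room temperature, dark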
# DNMT1 block = inhibitors of human DNMT1; P26358; DNMT1 molecular beacon, Hinp1I cleavage, fluorescence; inhibition (reported as % activation of signal), % at 10 µM; 0.83% of 360,000 active; in the data active means inhibition above about 50%
# SUMO1 PPI mod = modulators of human SUMO1-mediated protein-protein interactions; P63165; SUMO1 binding to a labelled peptide, TR-FRET, 1 h; inhibition, % at 20 µM; 0.33% of 360,000 active; in the data active means inhibition above about 37%
# Target sequence (P63165 whole entry, looked up): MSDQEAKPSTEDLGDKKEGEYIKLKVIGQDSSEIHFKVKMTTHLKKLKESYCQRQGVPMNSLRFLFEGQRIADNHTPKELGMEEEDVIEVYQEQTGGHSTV
# LMPTP block = blocks human LMPTP phosphatase | inhibition, % at 20 µM | 0.22% of 360,000 active | P24666 | recombinant LMPTP-A, OMFP fluorogenic substrate, fluorescence intensity;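 active means compounds that cut the enzyme signal by at least half of the control window in the single-dose screen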
# Target sequence (P24666 whole entry, looked up): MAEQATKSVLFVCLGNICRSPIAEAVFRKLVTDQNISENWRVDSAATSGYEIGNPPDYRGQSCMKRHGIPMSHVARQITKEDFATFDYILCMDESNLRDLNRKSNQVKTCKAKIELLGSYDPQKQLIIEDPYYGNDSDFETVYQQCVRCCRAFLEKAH
#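 Assay system: LMPTP-A phosphatase enzyme | Input: 0.625 nM enzyme | Also added: Fluorogenic phosphatase substrate OMFP at 400 µM final | Compound dosing: One test concentration per compound, 20 µM, with 3% DMSO overall | Schedule: 50 min enzyme reaction at room temperature, protected from light | Signal: Fluorescence intensity | Benchmarks: no-enzyme and uninhibited controls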
# Hits are given with their value; i = inactive; nt = no result given; + = active, no number. Only some compounds are listed: those with a hit (about 1.9% of all), similar ones and a draw of the others.
SMILES,Scp1 inh,CSN deneddyl inh,STEP block,DNMT1 block,SUMO1 PPI mod,LMPTP block
COc1ccc(NC(=O)CCS(=O)(=O)c2ccc(OC)cc2)cc1,i,i,i,i,i,i
Cc1ccc(S(=O)(=O)N2CCCCC2C)cc1[N+](=O)[O-] (stereo not drawn),i,i,i,i,i,i
COCCN(C(=O)CSc1nc2ccccc2c(=O)n1CCOC)c1c(N)n(Cc2ccccc2)c(=O)[nH]c1=O,i,i,i,i,i,i
O=C(CN1C(=O)/C(=C/c2ccccc2F)SC1=S)NC1C=CS(=O)(=O)C1 (stereo not drawn),i,i,i,53.6,i,i
Cc1ccc2c(=O)cc(C(=O)NC3CCS(=O)(=O)C3)oc2c1C (stereo not drawn),i,i,i,i,i,i
Cc1cc(-c2ccc(S(=O)(=O)N3CCN(c4ccccc4F)CC3)s2)on1,i,i,i,i,i,i
O=C(CSc1nnc(-c2ccco2)c(-c2ccco2)n1)Nc1ccccc1,58.5,i,i,118.5,76.9,52.8
C#CCn1cc2c(c1-c1ccccc1)c(=O)n(C)c(=O)n2C,nt,i,i,i,i,i
O=C(CCC(=O)OCCOc1ccccc1)OCCOc1ccccc1,nt,i,i,i,i,i
Cc1ccc(NC(=O)CO/N=C/c2ccc(N(C)C)cc2)cc1,i,50.1,i,i,i,i
COC(=O)/C(=C\Nc1ccc(Cl)cc1Cl)NC(=O)c1ccc(OC)cc1,i,i,i,i,39.6,i
CCCN1C(=O)/C(=C/c2c(NCCCOC(C)C)nc3c(C)cccn3c2=O)SC1=S,i,55.6,i,i,i,i
CC(=O)Nc1cc(-c2ccccc2N(C)C)cn2c(-c3ccccc3)cnc12,nt,i,i,i,i,i
CCN(C(=O)CSc1nnc(Nc2ccccc2C)s1)C1CCS(=O)(=O)C1 (stereo not drawn),i,i,i,i,i,i
O=C(Nc1cccc(C(F)(F)F)c1)c1ccc2nc(-c3ccco3)c(-c3ccco3)nc2c1,84.2,i,i,84.5,i,i
CCc1nc2ccc(C(=O)NCCc3ccc(OC)c(OC)c3)cc2nc1CC,i,i,i,i,i,i
C/C(=N/NC(=O)C(C)n1nc(C)c([N+](=O)[O-])c1C)c1ccc(OCC(N)=O)cc1 (stereo not drawn),i,i,i,i,i,i
CC1=C(C(=O)N2CCCCCC2)CC(CC(=O)NC2CCCCC2)C(=O)N1Cc1ccccc1 (stereo not drawn),nt,116.7,i,i,i,i
Brc1ccc(C2=CC(c3cccs3)n3ncnc3N2)cc1 (stereo not drawn),i,i,i,66,i,i
CSC1=C(C#N)C(c2ccncc2)C(C(=O)Nc2ccccc2)=C(C)N1 (stereo not drawn),i,93,i,i,i,i
Cc1ccc(S(=O)(=O)N2CCOCC2)cc1NC(=O)COc1cccc(Oc2ccccc2)c1,i,i,i,i,i,i
CCc1nc2ccc(C(=O)Nc3ccc(Cl)c(Cl)c3)cn2c1N(C)Cc1ccc(OC)cc1,nt,i,i,i,i,i
COc1ccc(S(=O)(=O)Nc2ccc(NC(C)=O)cc2)cc1[N+](=O)[O-],i,i,i,i,i,i
Cc1sc2ncn(CC(=O)NCCCC(=O)N3CCN(c4ccccc4)CC3)c(=O)c2c1C,i,76,i,i,i,i
Cc1ccc(S(=O)(=O)NC2CCCCC2)c(C)c1NS(C)(=O)=O,i,i,i,i,i,i
SMILES,Scp1 inh,CSN deneddyl inh,STEP block,DNMT1 block,SUMO1 PPI mod,LMPTP block
O=C(O)CCC(=O)N1N=C(c2c(-c3ccccc3)c3cc(Cl)ccc3[nH]c2=O)CC1c1ccco1 (stereo not drawn),i,i,i,i,i,i
O=C(Oc1ccc([N+](=O)[O-])cc1)C1CC(=O)N(c2ccc3c(c2)OCCO3)C1 (stereo not drawn),69,i,i,i,i,i
O=C1/C(=C/c2ccco2)SC(=S)N1c1cccnc1,87.0,i,78.8,99.4,107.4,74.7
COc1ccc(CCn2c(-c3ccc(F)cc3)nc3c(c(=O)c4ccccc4n3C)c2=O)cc1OC,i,i,i,i,i,i
O/C=c1\ccc2cccc3nc(C(F)(F)F)nc1c23,i,i,i,50.2,i,i
Cn1c(N)c(C(=O)COC(=O)c2cc3ccccc3cc2O)c(=O)n(C)c1=O,i,i,i,i,51,i
CCOC(=O)C1Nc2ccc(Br)cc2C2C=CCC12 (stereo not drawn),i,i,i,i,i,i
COCCn1c(=O)[nH]c(=O)c2c1nc(-c1ccc(-c3ccc(Cl)cc3[N+](=O)[O-])o1)n2Cc1ccccc1,i,i,i,i,i,i
CC(=O)c1c(C)[nH]c(C(=O)OCC(=O)N2CCc3ccccc32)c1C,i,i,i,50,i,i
c1ccc(CC[C@@H]2CC[C@@H](CCc3ccccc3)N2)cc1,i,42.9,i,i,i,i
COc1ccc(CCNC(=O)c2ccc3nc(-c4ccco4)c(-c4ccco4)nc3c2)cc1OC,89.3,i,i,98.4,47.0,63.9
COc1ccc(C(=O)c2nccc3ccccc23)cc1,i,i,i,i,i,i
O=C(COC(=O)CSc1ccc(Br)cc1)NCc1ccco1,i,i,i,i,i,i
Cc1ccc(NC(=O)CN(C)C(=O)c2cc3c(s2)CCCCC3)cc1,i,i,i,i,i,i
COC(=O)c1ccc(NC(=O)COc2coc(CN3CCc4ccccc43)cc2=O)cc1,i,i,i,i,i,i
CSc1nnc(C)c(=O)n1COC(=O)COc1ccccc1,i,i,i,i,i,i
Cc1nc(S/C(=C/c2ccc(-c3cc(Cl)ccc3C)o2)C(=O)O)n[nH]1,i,i,i,i,69.0,i
COc1ccc(NC(=O)C(c2ccc(Cl)cc2)C(C)C)cn1 (stereo not drawn),i,i,i,i,i,i
CCN(CC)Cc1c(C)[nH]c2ccc(NC(C)=O)cc2c1=O,nt,i,i,i,i,i
Cc1ccc(/C=C2\SC(=S)N(/N=C/c3cc([N+](=O)[O-])ccc3O)C2=O)o1,57.0,56.1,i,83.0,45.3,52.8
COc1ccc(NC(=O)C2(C)Cc3c(-c4ccc(C(N)=O)cc4)ccnc3O2)cn1 (stereo not drawn),nt,i,i,i,i,i
Cc1c(N)cccc1-n1cnnn1,i,i,i,i,i,i
Cc1ccccc1N=Nc1ccc(O)c2ncccc12,i,i,i,71.0,i,i
Cc1ccccc1-c1cc(=O)c2c(O)cccc2o1,i,i,i,i,i,i
Cc1cccn2c(=O)c(/C=N/O)c(Nc3ccccc3F)nc12,i,i,i,i,52,i
CCOC(=O)CN1C(=O)S/C(=C\c2ccc(-c3cccc(C(=O)O)c3C)o2)C1=O,i,i,i,i,i,i
CN(C)CCNc1cccc2sc3ccc(O)cc3c(=O)c12,nt,i,i,56,i,i
Cc1ccc(C(=O)c2ccccc2C(=O)OCC(=O)NC(=O)NC(C)(C)C)cc1,i,i,i,i,45,i
CCN1C(=O)c2cccc3c(S(=O)(=O)N4CCNCC4)ccc1c23,i,i,i,i,i,i
COCCN=c1scc(-c2ccco2)n1/N=C/c1ccc(O)c(O)c1O,89,i,i,70,i,73
